In publication PMC2077835 (Drug metabolism and disposition: the biological fate of …, 2006):

Experiments:
CYP2J2 = target: T1, CYP2J2 (Homo sapiens, UniProt P51589); assay: DB289 consumption by recombinant CYP2J2; type: in vitro ADME; details: 3.0 μM DB289, 50 pmol/ml P450, 15 min
T1 sequence (P51589 1-502): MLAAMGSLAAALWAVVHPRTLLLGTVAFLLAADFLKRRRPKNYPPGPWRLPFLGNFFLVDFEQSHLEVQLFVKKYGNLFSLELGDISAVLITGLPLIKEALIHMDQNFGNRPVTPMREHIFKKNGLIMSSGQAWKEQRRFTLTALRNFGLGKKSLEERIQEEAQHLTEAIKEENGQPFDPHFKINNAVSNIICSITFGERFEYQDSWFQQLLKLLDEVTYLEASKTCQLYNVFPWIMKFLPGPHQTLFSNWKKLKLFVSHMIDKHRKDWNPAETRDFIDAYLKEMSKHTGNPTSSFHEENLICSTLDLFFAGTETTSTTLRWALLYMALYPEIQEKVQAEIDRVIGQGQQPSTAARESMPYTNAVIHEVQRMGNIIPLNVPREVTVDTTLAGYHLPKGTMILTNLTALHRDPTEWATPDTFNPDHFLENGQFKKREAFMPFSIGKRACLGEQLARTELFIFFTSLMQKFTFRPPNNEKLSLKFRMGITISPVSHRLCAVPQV
How it was run: (§1)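 A second recombinant panel (Supersomes; the CYP2J2, CYP3A7 and CYP4F forms coexpressed with reductase and cytochrome b5). Each enzyme was incubated alone with 3.0 μM substrate and NADPH in pH 7.4 phosphate/MgCl2 at 37°C for 15 min. Acetonitrile quench with internal standard, centrifugation, LC/MS/MS. Percent consumed normalised to 0 min. Control Supersomes; means of duplicates.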

recombinant human CYP1A2 = recombinant human CYP1A2 (Homo sapiens, UniProt P05177); assay: DB289 consumption by recombinant CYP1A2; type: in vitro ADME; details: 3.0 μM DB289, 50 pmol/ml P450, 15 min
recombinant human CYP1A2, sequence (P05177 2-516 limits assumed): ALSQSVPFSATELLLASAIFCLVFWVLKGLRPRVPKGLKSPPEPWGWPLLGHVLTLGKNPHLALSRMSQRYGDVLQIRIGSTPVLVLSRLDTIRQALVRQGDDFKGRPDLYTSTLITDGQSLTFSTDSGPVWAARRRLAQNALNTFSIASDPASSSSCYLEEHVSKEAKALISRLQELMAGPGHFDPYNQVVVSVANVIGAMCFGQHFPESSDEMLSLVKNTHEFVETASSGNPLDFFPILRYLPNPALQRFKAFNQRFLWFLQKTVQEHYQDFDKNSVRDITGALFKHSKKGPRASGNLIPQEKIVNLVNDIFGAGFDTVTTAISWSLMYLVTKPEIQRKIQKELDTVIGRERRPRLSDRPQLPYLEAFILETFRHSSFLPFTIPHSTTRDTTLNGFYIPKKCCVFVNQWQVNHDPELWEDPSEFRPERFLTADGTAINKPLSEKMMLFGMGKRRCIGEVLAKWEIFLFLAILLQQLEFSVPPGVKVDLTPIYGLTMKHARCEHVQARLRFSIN
How it was run: (§2)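 Baculovirus-insect-cell Supersomes coexpressing human P450 with NADPH-P450 reductase; the CYP2E1 enzyme also had cytochrome b5. 3.0 μM substrate, 50 pmol/ml P450 (100 pmol/ml for CYP2C8 and CYP2C9), in 100 mM phosphate pH 7.4 with 3.3 mM MgCl2 and 1 mM NADPH, 37°C, 15 min. Quenched in ice-cold acidified acetonitrile with deuterated internal standard, then LC/MS/MS. Percent consumed relative to 0 min; control Supersomes; duplicates.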

CYP2C9 = CYP2C9 (Homo sapiens, UniProt P11712); assay: Inhibition of P450 activities by DB289: diclofenac 4′-hydroxylation; type: in vitro ADME; details: 3.0 μM DB289, pooled HLMs 0.25 mg/ml
CYP2C9, sequence (P11712 whole entry): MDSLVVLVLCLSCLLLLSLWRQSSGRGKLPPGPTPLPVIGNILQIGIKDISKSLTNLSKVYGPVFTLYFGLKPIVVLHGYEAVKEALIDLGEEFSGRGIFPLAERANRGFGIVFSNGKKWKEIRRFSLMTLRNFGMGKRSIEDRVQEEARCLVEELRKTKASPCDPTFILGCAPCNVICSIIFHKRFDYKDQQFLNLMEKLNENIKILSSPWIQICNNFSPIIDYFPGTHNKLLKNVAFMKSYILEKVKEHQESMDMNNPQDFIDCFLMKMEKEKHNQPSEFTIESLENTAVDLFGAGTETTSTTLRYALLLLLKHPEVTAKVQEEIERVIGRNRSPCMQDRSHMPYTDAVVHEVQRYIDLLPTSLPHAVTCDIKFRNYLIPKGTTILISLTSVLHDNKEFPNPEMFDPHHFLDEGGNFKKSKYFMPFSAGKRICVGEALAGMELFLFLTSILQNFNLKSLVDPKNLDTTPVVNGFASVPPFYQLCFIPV
How it was run: (§3)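 Test compound (3.0 μM) was preincubated 0 and 15 min with pooled microsomes (0.25 mg/ml) and 2 mM NADPH (final concentrations). A P450-selective marker substrate was then added and marker activity measured. Reference selective chemical inhibitors were run for comparison (none for CYP4A11). Solvent-only controls.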

recombinant human CYP2B6 = recombinant human CYP2B6 (Homo sapiens, UniProt P20813); assay: DB289 consumption by recombinant CYP2B6; type: in vitro ADME; details: 3.0 μM DB289, 50 pmol/ml P450, 15 min
recombinant human CYP2B6, sequence (P20813 whole entry): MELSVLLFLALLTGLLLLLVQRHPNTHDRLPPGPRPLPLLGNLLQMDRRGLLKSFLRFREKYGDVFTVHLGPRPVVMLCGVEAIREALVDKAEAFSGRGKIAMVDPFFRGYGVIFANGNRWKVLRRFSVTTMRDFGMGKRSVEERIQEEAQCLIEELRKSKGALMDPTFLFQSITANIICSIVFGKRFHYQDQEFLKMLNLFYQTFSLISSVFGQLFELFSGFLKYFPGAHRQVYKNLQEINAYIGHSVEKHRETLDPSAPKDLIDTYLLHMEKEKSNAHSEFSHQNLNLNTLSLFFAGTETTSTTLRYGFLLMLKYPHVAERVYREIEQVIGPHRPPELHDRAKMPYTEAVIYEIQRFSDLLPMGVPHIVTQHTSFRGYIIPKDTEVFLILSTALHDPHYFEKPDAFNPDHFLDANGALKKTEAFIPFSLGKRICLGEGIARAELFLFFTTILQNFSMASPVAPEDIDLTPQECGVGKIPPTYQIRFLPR
How it was run: as §2

[1] = target: flavin monooxygenase 3 (FMO3) (Homo sapiens, UniProt P31513); assay: Incubation of DB289 with recombinant FMO3; type: in vitro ADME; details: FMO3 0.5 mg/ml
flavin monooxygenase 3 (FMO3), sequence (P31513 whole entry): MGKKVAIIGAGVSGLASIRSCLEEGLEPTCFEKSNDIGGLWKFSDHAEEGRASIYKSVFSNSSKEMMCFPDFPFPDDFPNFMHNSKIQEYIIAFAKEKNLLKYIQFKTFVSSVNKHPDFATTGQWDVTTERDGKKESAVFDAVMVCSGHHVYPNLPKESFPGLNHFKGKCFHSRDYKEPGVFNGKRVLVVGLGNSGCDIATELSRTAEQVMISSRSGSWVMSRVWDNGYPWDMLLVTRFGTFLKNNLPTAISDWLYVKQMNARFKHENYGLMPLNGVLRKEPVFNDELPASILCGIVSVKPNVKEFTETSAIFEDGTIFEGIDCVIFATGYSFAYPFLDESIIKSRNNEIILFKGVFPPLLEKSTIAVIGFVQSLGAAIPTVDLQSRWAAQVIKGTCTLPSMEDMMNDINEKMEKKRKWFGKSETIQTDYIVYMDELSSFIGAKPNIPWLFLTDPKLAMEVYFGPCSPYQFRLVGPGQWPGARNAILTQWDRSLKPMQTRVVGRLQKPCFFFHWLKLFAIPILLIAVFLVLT
How it was run: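 Baculovirus insect-cell-expressed human FMO3 at 0.5 mg/ml. Incubated with substrate under the conditions used for the liver-microsome consumption assay: pH 7.4 phosphate, MgCl2, NADPH, 37°C. Analysed by LC/MS/MS.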

recombinant CYP4F2 = target: T2, recombinant CYP4F2 (Homo sapiens, UniProt P78329); assay: DB289 consumption by recombinant CYP4F2; type: in vitro ADME; details: 3.0 μM DB289, 50 pmol/ml P450, 15 min
T2 sequence (P78329 5-520): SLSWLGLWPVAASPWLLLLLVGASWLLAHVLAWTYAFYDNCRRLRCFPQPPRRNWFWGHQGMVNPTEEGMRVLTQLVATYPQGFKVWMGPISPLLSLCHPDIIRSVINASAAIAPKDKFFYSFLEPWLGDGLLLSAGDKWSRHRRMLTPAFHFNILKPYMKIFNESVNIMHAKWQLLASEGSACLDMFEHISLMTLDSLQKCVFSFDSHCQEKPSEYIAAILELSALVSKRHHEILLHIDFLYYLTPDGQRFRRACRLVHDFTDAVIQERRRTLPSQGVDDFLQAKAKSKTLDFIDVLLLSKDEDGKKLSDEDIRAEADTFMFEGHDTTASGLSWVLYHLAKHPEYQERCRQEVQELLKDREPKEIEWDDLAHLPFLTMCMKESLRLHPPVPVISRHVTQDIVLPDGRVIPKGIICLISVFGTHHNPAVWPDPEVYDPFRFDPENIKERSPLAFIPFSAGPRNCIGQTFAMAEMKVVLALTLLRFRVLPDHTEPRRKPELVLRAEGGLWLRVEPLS
How it was run: as §1

CYP4A11 = CYP4A11 (Homo sapiens, UniProt Q02928); assay: DB289 consumption by recombinant CYP4A11; type: in vitro ADME; details: 3.0 μM DB289, 50 pmol/ml P450, 15 min
CYP4A11, sequence (Q02928 5-519): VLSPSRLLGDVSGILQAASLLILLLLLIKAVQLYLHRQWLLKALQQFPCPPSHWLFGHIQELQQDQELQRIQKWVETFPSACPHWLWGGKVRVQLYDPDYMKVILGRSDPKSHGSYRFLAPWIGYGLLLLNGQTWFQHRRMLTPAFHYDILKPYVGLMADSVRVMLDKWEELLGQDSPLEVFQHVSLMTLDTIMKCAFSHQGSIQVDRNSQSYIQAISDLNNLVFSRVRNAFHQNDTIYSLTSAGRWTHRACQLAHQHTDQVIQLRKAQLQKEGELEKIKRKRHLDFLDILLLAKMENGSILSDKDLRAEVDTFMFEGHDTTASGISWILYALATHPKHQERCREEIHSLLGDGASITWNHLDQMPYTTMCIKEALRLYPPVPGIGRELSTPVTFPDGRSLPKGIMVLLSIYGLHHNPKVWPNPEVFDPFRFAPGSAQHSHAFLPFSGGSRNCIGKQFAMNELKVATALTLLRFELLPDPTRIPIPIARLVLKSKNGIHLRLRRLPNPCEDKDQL

CYP2E1 = CYP2E1 (Homo sapiens, UniProt P05181); assay: DB289 consumption by recombinant CYP2E1; type: in vitro ADME; details: 3.0 μM DB289, 50 pmol/ml P450, 15 min
CYP2E1, sequence (P05181 whole entry): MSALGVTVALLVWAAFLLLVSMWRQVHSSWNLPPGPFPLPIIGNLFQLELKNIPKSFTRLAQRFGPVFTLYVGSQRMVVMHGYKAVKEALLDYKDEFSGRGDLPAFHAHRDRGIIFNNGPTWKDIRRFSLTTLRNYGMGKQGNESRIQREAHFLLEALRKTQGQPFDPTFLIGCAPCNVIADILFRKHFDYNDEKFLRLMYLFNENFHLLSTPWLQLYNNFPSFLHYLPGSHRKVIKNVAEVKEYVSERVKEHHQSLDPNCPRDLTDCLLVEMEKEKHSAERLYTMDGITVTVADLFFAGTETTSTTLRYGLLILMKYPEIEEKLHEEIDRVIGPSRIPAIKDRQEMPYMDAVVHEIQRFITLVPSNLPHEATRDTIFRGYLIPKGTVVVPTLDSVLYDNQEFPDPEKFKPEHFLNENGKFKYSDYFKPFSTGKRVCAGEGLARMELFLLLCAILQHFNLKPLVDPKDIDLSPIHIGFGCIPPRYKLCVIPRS
How it was run: as §2

CYP3A4/5 = assay: Inhibition of P450 activities by DB289: testosterone 6β-hydroxylation; type: in vitro ADME, human; details: 3.0 μM DB289, pooled HLMs 0.25 mg/ml
How it was run: as §3

recombinant human CYP1B1 = recombinant human CYP1B1 (Homo sapiens, UniProt Q16678); assay: DB289 consumption by recombinant CYP1B1; type: in vitro ADME; details: 3.0 μM DB289, 50 pmol/ml P450, 15 min
recombinant human CYP1B1, sequence (Q16678 whole entry): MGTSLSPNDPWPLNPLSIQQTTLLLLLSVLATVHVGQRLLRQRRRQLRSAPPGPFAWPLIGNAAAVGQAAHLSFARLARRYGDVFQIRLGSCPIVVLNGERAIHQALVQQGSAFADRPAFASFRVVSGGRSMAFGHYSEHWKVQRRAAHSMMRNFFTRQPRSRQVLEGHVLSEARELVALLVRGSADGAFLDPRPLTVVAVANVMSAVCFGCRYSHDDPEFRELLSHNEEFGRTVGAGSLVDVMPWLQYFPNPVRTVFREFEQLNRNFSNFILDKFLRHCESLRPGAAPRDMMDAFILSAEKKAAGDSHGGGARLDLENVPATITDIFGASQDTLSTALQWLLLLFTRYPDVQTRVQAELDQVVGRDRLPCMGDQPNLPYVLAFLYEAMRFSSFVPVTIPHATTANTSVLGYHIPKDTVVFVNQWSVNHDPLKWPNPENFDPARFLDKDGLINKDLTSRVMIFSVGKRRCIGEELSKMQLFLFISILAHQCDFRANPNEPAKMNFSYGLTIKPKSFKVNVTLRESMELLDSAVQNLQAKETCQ
How it was run: as §2

[2] = DB289 metabolism by heat-inactivated human liver microsomes; type: in vitro ADME; details: 60°C for 90 s; data not shown
How it was run: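 Human liver microsomes were heated at 60°C for 90 s before incubation to inactivate flavin monooxygenase. Then used in standard NADPH incubations (pH 7.4 phosphate, MgCl2, 37°C) to test FMO contribution to substrate metabolism.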

[3] = ref Fitzpatrick et al., 2004; cited from earlier work
recombinant human CYP3A5 = recombinant human CYP3A5 (Homo sapiens, UniProt P20815); assay: DB289 consumption by recombinant CYP3A5; type: in vitro ADME; details: 3.0 μM DB289, 50 pmol/ml P450, 15 min
recombinant human CYP3A5, sequence (P20815 whole entry): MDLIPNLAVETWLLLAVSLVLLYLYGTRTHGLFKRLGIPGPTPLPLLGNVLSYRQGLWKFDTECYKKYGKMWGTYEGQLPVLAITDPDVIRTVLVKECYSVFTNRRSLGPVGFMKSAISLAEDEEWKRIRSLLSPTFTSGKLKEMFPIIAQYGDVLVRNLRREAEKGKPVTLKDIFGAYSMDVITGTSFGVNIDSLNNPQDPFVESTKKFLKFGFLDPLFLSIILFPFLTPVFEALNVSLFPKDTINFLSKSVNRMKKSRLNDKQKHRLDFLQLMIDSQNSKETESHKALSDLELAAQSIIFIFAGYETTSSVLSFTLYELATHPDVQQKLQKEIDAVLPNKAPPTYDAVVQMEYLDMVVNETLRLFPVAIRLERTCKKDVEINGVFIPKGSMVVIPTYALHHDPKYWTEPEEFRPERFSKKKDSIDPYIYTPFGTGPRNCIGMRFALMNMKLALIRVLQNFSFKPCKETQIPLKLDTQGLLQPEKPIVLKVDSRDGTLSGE
How it was run: as §2

[4] = oral; ref Yeates, 2003; cited from earlier work
recombinant human CYP3A7 = recombinant human CYP3A7 (Homo sapiens, UniProt P24462); assay: DB289 consumption by recombinant CYP3A7; type: in vitro ADME; details: 3.0 μM DB289, 50 pmol/ml P450, 15 min
recombinant human CYP3A7, sequence (P24462 whole entry): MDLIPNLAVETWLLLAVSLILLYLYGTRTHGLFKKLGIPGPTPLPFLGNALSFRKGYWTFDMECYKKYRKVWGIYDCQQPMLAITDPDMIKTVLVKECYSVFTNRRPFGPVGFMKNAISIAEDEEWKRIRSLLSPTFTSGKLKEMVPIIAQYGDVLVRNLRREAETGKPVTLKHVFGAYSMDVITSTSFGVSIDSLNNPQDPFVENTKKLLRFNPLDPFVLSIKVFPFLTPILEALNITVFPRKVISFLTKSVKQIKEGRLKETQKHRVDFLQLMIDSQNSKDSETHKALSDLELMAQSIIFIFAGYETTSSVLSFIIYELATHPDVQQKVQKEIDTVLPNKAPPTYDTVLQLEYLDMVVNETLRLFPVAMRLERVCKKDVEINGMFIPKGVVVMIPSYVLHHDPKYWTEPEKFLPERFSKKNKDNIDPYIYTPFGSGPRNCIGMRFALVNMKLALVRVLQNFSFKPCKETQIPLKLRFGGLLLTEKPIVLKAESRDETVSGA
How it was run: as §1

CON=C(N)c1ccc(-c2ccc(-c3ccc(C(N)=NOC)cc3)o2)cc1 [DB289, 2,5-bis(4-amidinophenyl)furan-bis-O-methylamidoxime]
percentage of substrate consumed (CYP2J2): 85%
percentage of substrate consumed (recombinant human CYP1A2): 61%
inhibition of CYP2C9 activity (CYP2C9): 20−25%
percentage of substrate consumed (recombinant human CYP2B6): less than 5%
metabolism of DB289 by recombinant human FMO3 [1]: did not show any detectable metabolism
percentage of substrate consumed (recombinant CYP4F2): 98%
percentage of substrate consumed (CYP4A11): less than 5%
percentage of substrate consumed (CYP2E1): 7%
inhibition of CYP3A activity (CYP3A4/5): minimal to no inhibition
percentage of substrate consumed (recombinant human CYP1B1): 46%
effect of heat inactivation of microsomes on DB289 metabolism [2]: did not impede DB289 metabolism
plasma protein binding [3]: high plasma protein-binding
percentage of substrate consumed (recombinant human CYP3A5): 8%
tolerability [4]: well tolerated, with no serious side effects
percentage of substrate consumed (recombinant human CYP3A7): less than 5%
